# In ChEMBL document CHEMBL2016548, “Synthesis and evaluation of anti-thrombotic activity of benzocoumarin amide derivatives” (Bioorg Med Chem Lett, 2012):
# Active and inactive are the calls of the source. The rule behind the calls is not given here.
# Columns and labels:
# [1] = system: Mus musculus; test: Anti-thrombotic activity in collagen and adrenaline challenged mouse pulmonary thromboembolism model assessed as protection from paralysis or death at 30 uM/kg, po administered 60 mins prior to thrombotic challenge; format: functional
# Outline: (§1)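 Mice were dosed orally 60 min before the challenge, alongside a vehicle group. Pulmonary thromboembolism was then induced by tail-vein injection of a collagen plus adrenaline mixture. Groups held ten mice per test agent and five per reference drug or vehicle. The read-out was % protection against hind-limb paralysis or death.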
# [2] = system: Mus musculus; test: Increase of bleeding time in mouse at 30 uM/kg, po administered 60 mins prior to tail incision; format: ADME, organism-based; conditions: in vivo, 1 h
# Outline: (§2)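 Compound, aspirin or vehicle given orally 60 min before cutting the tail 2 mm from the tip, five mice per group. Blood was blotted onto filter paper every 10–15 s until flow stopped. Bleeding time is the interval from incision to cessation.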
# [3] = system: Platelet; test: Antiplatelet activity in mouse platelet rich plasma assessed as inhibition of collagen-induced platelet aggregation at 30 uM by aggregometry; format: functional, cell-free
# Outline: (§3)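 Mice anaesthetized with ether and bled by cardiac puncture. Platelet-rich plasma was pooled, split into sub-pools and spiked with compound or vehicle. Aggregation was induced with ADP or collagen and followed on a dual-channel aggregometer. Data given as mean ± SEM, n = 3, compared against vehicle control.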
# [4] = system: Platelet; test: Antiplatelet activity in mouse platelet rich plasma assessed as inhibition of ADP-induced platelet aggregation at 30 uM by aggregometry; format: functional, cell-free; outline: as §3
# [5] = system: Plasma; test: Anticoagulant activity in mouse platelet poor plasma assessed as increase in activated partial thromboplastin time at 30 uM by coagulometry; format: functional, cell-free
# Outline: (§4)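 Mice anaesthetized with ether and bled by cardiac puncture. Platelet-poor plasma was pooled, split into sub-pools and spiked with compound or vehicle. Thrombin time, prothrombin time and APTT were run with commercial kits per manufacturer's instructions on a semi-automated coagulometer. Data given as mean ± SEM, n = 3, compared against vehicle control.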
# [6] = system: Plasma; test: Anticoagulant activity in mouse platelet poor plasma assessed as increase in thrombin time at 30 uM by coagulometry; format: functional, cell-free; outline: as §4
# [7] = system: Plasma; test: Anticoagulant activity in mouse platelet poor plasma assessed as increase in prothrombin time at 30 uM by coagulometry; format: functional, cell-free; outline: as §4
# [8] = system: Platelet; test: Antiplatelet activity in mouse platelet rich plasma assessed as inhibition of collagen-induced platelet aggregation at 10 uM by aggregometry; format: functional, cell-free; outline: as §3
# [9] = system: Platelet; test: Antiplatelet activity in mouse platelet rich plasma assessed as inhibition of ADP-induced platelet aggregation at 10 uM by aggregometry; format: functional, cell-free; outline: as §3
# [10] = system: Plasma; test: Anticoagulant activity in mouse platelet poor plasma assessed as increase in activated partial thromboplastin time at 10 uM by coagulometry; format: functional, cell-free; outline: as §4
# [11] = system: Plasma; test: Anticoagulant activity in mouse platelet poor plasma assessed as increase in thrombin time at 10 uM by coagulometry; format: functional, cell-free; outline: as §4
# [12] = system: Plasma; test: Anticoagulant activity in mouse platelet poor plasma assessed as increase in prothrombin time at 10 uM by coagulometry; format: functional, cell-free; outline: as §4
# [13] = system: Mus musculus; test: Ex-vivo antiplatelet activity in mouse platelet rich plasma assessed as inhibition of ADP-induced platelet aggregation at 30 uM/kg, po for 3 days by aggregometry; format: functional
# [14] = system: Mus musculus; test: Ex-vivo antiplatelet activity in mouse platelet rich plasma assessed as inhibition of collagen-induced platelet aggregation at 30 uM/kg, po for 3 days by aggregometry; format: functional
# [15] = system: Mus musculus; test: Ex-vivo anticoagulant activity in mouse platelet poor plasma assessed as increase in thrombin time at 30 uM/kg, po for 3 days by coagulometry; format: functional
# Outline: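 Mice were dosed orally for three days, then bled by cardiac puncture under ether anaesthesia. Thrombin time was measured in platelet-poor plasma with a commercial kit on a semi-automated coagulometer and compared with vehicle-treated controls.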
# [16] = system: Platelet; test: Antiplatelet activity in mouse platelet rich plasma assessed as inhibition of collagen-induced platelet aggregation at 100 uM by aggregometry; format: functional, cell-free; outline: as §3
# [17] = system: Platelet; test: Antiplatelet activity in mouse platelet rich plasma assessed as inhibition of ADP-induced platelet aggregation at 100 uM by aggregometry; format: functional, cell-free; outline: as §3
# [18] = system: Mus musculus; test: Anti-thrombotic activity in collagen and adrenaline challenged mouse pulmonary thromboembolism model assessed as protection from paralysis or death at 30 mg/kg, po administered 60 mins prior thrombotic challenge; format: functional; outline: as §1
# [19] = system: Mus musculus; test: Increase of bleeding time in mouse at 30 mg/kg, po administered 60 mins prior to tail incision; format: ADME, organism-based; design: dose 30 mg/kg, route oral; conditions: in vivo, 1 h; outline: as §2
compound,measurement,setting,value
Cc1cc(=O)oc2c1ccc1c(OCC(=O)N3CCN(C)CC3)cccc12,Activity,[1],10%
same,Activity,[2],8.5%
Cc1cc(=O)oc2c1ccc1c(OCC(=O)NCCCO)cccc12,Activity,[1],45%
same,Activity,[2],112.5%
same,inhibition,[3],Active
same,inhibition,[4],Active
same,Activity,[5],inactive
same,Activity,[6],Active
same,Activity,[7],inactive
same,inhibition,[8],inactive
same,inhibition,[9],inactive
same,Activity,[10],inactive
same,Activity,[11],inactive
same,Activity,[12],inactive
Cc1ccc(CNC(=O)COc2cccc3c2ccc2c(C)cc(=O)oc23)cc1C,Activity,[2],58.5%
Cc1cc(=O)oc2c1ccc1c(OCC(=O)Nc3cccc(C(=O)O)c3)cccc12,Activity,[1],<10%
same,Activity,[2],8.5%
CCCNC(=O)COc1cccc2c1ccc1c(C)cc(=O)oc12,Activity,[1],40%
same,Activity,[2],91.5%
same,inhibition,[3],Active
same,inhibition,[4],Active
same,Activity,[5],inactive
same,Activity,[6],Active
same,Activity,[7],inactive
same,inhibition,[8],inactive
same,inhibition,[9],inactive
same,Activity,[10],inactive
same,Activity,[11],inactive
same,Activity,[12],inactive
COc1cc(NC(=O)COc2cccc3c2ccc2c(C)cc(=O)oc23)cc(OC)c1OC,Activity,[1],20%
same,Activity,[2],41.7%
Cc1cc(=O)oc2c1ccc1c(OCC(=O)NCc3ccccc3)cccc12,Activity,[1],10%
same,Activity,[2],8.5%
COc1ccc(CNC(=O)COc2cccc3c2ccc2c(C)cc(=O)oc23)cc1,Activity,[1],10%
same,Activity,[2],8.2%
Cc1cc(=O)oc2c1ccc1c(OCC(=O)NC(C)C)cccc12,Activity,[1],10%
same,Activity,[2],66.5%
Cc1cc(=O)oc2c1ccc1c(OCC(=O)NC3CCCCC3)cccc12,Activity,[1],10%
same,Activity,[2],0%
Cc1cc(=O)oc2c1ccc1c(OCC(=O)NC(C)(C)C)cccc12,Activity,[1],40%
same,Activity,[2],96.5%
same,inhibition,[3],Active
same,inhibition,[4],Active
same,inhibition (INH),[13],38%
same,inhibition (INH),[14],90%
same,Activity,[5],inactive
same,Activity,[6],Active
same,Activity,[7],inactive
same,inhibition,[8],inactive
same,inhibition,[9],inactive
same,Activity,[10],inactive
same,Activity,[11],inactive
same,Activity,[12],inactive
same,Activity,[15],74%
Cc1cc(=O)oc2c1ccc1c(OCC(=O)N3CCCCC3)cccc12,Activity,[1],30%
same,Activity,[2],58.5%
Cc1cc(=O)oc2c1ccc1c(OCC(=O)N3CCOCC3)cccc12,Activity,[1],30%
same,Activity,[2],66.8%
CC(=O)Oc1ccccc1C(=O)O [ASPIRIN],inhibition,[16],Active
same,inhibition,[17],Active
same,Activity,[18],37%
same,Activity,[19],100%
Cc1cc(=O)oc2c1ccc1c(OCC(=O)Nc3ccc(S(N)(=O)=O)cc3)cccc12,Activity,[1],<10%
same,Activity,[2],16.5%
